This is a sample that favours compounds with a hit; in the whole collection about 2% have one here.
DNA FID counter-1: displaces DNA intercalator in HCV helicase counter-screen. inhibition, % at 7.9 µM. DNA fluorescent intercalator displacement, fluorescence. hit rate 0.17% among 290,000; in the data active = inhibition above about 37%;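 also: higher means more ethidium bromide displaced from hairpin DNA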
core dimer inh: blocks dimerization of HCV core protein; inhibition, % at 5 µM; hit rate 0.33% among 300,000; TR-FRET GST/Flag-core106 dimerization, 1536-well; AID 1899;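 active = inhibition above the mean of all tested compounds plus 3 SD, set per screening campaign, cut at about 45% in these data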
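Assay system: Tagged HCV core106 pair (GST and Flag) | Buffer or medium: KF-containing HEPES buffer, pH 7.45, DTT, CHAPS, BSA | Also added: Eu donor and XL665 acceptor anti-tag antibodies | Dosing: One concentration, 5 µM, in 0.5% DMSO | Timing: 4 h at 22.5 °C | Technique: TR-FRET 671 and 617 nm emission | Repeats: Singlicate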
PABP polyA inh: PABP-poly(A) binding inhibition; PABP-poly(A) RNA binding, fluorescence polarization; inhibition, % at 35 µM; hit rate 1% among 290,000; AID 2014;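 also: calls also rest on retests at 20 µM and on dose response follow-up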
Target sequence (P11940 whole entry, looked up): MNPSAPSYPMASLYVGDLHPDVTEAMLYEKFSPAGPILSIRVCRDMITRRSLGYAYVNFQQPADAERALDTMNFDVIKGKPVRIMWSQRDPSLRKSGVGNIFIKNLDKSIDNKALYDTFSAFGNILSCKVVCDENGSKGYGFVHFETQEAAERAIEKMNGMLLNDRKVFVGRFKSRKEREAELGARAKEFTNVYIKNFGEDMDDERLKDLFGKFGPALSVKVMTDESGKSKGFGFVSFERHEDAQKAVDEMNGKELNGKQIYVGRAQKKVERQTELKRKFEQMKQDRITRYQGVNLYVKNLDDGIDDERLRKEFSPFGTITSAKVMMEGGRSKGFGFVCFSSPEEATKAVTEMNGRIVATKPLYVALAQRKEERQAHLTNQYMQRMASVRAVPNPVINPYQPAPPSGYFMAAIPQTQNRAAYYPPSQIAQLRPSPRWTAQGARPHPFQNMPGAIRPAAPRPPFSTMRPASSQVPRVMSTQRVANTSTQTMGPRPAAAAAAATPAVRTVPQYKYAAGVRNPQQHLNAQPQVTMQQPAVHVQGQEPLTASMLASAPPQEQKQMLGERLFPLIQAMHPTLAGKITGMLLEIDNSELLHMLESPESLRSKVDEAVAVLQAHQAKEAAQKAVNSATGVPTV
MLLE-PAM2 inh: blocks PAM2 peptide binding to the PABP1 MLLE domain. inhibition, % at 20 µM. AID 588489. P11940. GST-MLLE / FITC-PAM2 fluorescence polarization. hit rate 0.36% among 360,000; in the data active = inhibition above about 35%, passing the limit was not always enough
eIF4H FP inh: inhibitors of RNA binding by human eIF4H | eIF4H fluorescence polarization binding assay | Q15056 | AID 2012 | hit rate 0.94% among 290,000 | inhibition, % at 35 µM;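 also: calls also rest on retests at 20 µM and on dose response follow-up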
HCV NS3 hel inh: HCV NS3 helicase inhibition; NS3 helicase DNA unwinding, Cy5 molecular beacon fluorescence; inhibition, % at 10.9 µM; hit rate 0.56% among 290,000; AID 1800;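 active = inhibition above the mean of all tested compounds plus 3 SD, set per campaign, cut at about 35% in these data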
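Material: hepatitis C virus NS3 helicase domain fragment enzyme; measured by: Cy5 fluorescence, 0 and 60 min reads; control set: DMSO and thioflavine S; incubation: 60 min unwinding reaction at 25 °C after ATP addition; read-out basis: % inhibition from 60/0 min fluorescence ratio, DMSO 0%, thioflavine S 100%; repeats: singlicate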
NS3 helicase cf: confirmation of Hepatitis C virus NS3 helicase inhibitors | shares compounds with HCV NS3 hel inh | NS3 helicase DNA unwinding, Cy5 molecular beacon fluorescence | inhibition, % at 10.9 µM | hit rate 31% among 1,600;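 active = inhibition above the mean of all tested compounds plus 3 SD, cutoff set per campaign, cut at about 36% in these data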
DNA FID counter-2: counter-screen for HCV NS3 helicase inhibitors: DNA intercalator displacement. shares compounds with HCV NS3 hel inh. DNA fluorescent intercalator displacement, fluorescence. inhibition, % at 7.9 µM. hit rate 4% among 1,600; in the data active = inhibition above about 37%;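 also: higher means more displacement of ethidium bromide from the DNA hairpin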
FID counter DR: displaces fluorescent intercalator from DNA, HCV helicase counter-screen; fluorescent intercalator displacement from DNA, fluorescence; IC50, µM; 120 tested, under 10 active; AID 2172; shares compounds with HCV NS3 hel inh
Each line names hits and unclear results; the compound was inactive in the other large screens (follow-up assays come after a bar, where shown). Unless noted, no rule for the calls is given here.

Cc1cc(F)ccc1S(=O)(=O)Nc1ncnc2sc3c(c12)CCC3	HCV NS3 hel inh 39 | NS3 helicase cf inactive | DNA FID counter-2 inactive
Cc1nn(CC(=O)NCCc2ccco2)c(=O)c2nn(-c3ccccc3)c(C)c12	HCV NS3 hel inh 47.7 | NS3 helicase cf inactive | DNA FID counter-2 inactive
CN(CC1CCCO1)S(=O)(=O)c1ccc(C(=O)Nc2nnc(-c3ccccc3)o2)cc1 (stereo unspecified)	none
Cc1ccc(NC(=O)CN2C(=O)S/C(=C\c3ccc(C(=O)O)cc3)C2=O)cc1	none
Cc1cc(CNC[C@H]2O[C@@H](n3cnc(C(N)=O)n3)[C@H](O)[C@@H]2O)c(C)n1-c1cccnc1	none (no result: DNA FID counter-1, core dimer inh, PABP polyA inh, eIF4H FP inh, HCV NS3 hel inh)
CCOc1ccc(N2Cc3ccccc3C2)cc1	none
O=C(CC1SC(=O)N(c2ccccc2)C1=O)Nc1ccc(Br)cc1 (stereo unspecified)	HCV NS3 hel inh 36.9 | NS3 helicase cf inactive | DNA FID counter-2 inactive
Nc1ccc(O)cc1C(=O)OCC(=O)c1ccc(C2CCCCC2)cc1	PABP polyA inh active, eIF4H FP inh 93.3, HCV NS3 hel inh 59.1 | NS3 helicase cf inactive | DNA FID counter-2 inactive
Cc1nn(CC(=O)NCCc2cccs2)c(=O)c2nn(-c3ccccc3)c(C)c12	HCV NS3 hel inh 49.2 | NS3 helicase cf inactive | DNA FID counter-2 inactive
O=C(O)c1cc(-c2ccco2)nn1-c1cccc(Cl)c1	PABP polyA inh 9.1, HCV NS3 hel inh 47.5 | NS3 helicase cf inactive | DNA FID counter-2 inactive
Cc1cc(C)c2c(c1)-c1c(ssc1=S)C(C)(C)N2C(=O)CSc1nncn1C	none
COc1cc(/C=N/NC(=O)COc2ccc([N+](=O)[O-])cc2)ccc1OCC(=O)N1CCOCC1	none
CCCOc1cccc(C2/C(=C(\O)c3ccc4c(c3)OCCO4)C(=O)C(=O)N2CCCn2ccnc2)c1 (stereo unspecified)	HCV NS3 hel inh 41 | NS3 helicase cf inactive | DNA FID counter-2 inactive
C=CCN(CC(=O)NC1CCCC1)C(=O)C(=O)Nc1ccc2c(c1)OCCO2	none
O=C(C1=C(O)C(=O)N(c2ncccn2)C1c1ccc(Cl)cc1)c1ccco1 (stereo unspecified)	HCV NS3 hel inh 43.4 | NS3 helicase cf inactive | DNA FID counter-2 inactive
Cc1cc(C)c2c(c1)NC(C(=O)O)C1CC=CC21 (stereo unspecified)	PABP polyA inh 86, eIF4H FP inh 93, HCV NS3 hel inh 44 | NS3 helicase cf 98 | DNA FID counter-2 inactive | FID counter DR inactive
CC(=O)COc1ccc2cc(-c3ccccc3)c(=O)oc2c1	none
CC(C)OC(=O)c1cc2c(ccn2C)n1CC(=O)N1CCC(Cc2ccccc2)CC1	none
CSc1sc(-c2ccnc(SCC(=O)C(C)(C)C)n2)c2c1C(=O)CC(C)(C)C2	HCV NS3 hel inh 56 | NS3 helicase cf inactive | DNA FID counter-2 inactive
O=C(O)c1c[nH]c2c([N+](=O)[O-])cccc2c1=O	none (no result: DNA FID counter-1, core dimer inh, PABP polyA inh, eIF4H FP inh, HCV NS3 hel inh)
CCCCn1c(NS(=O)(=O)c2ccc(C)cc2)c(S(=O)(=O)c2ccccc2)c2nc3ccccc3nc21	HCV NS3 hel inh 38 | NS3 helicase cf 72 | DNA FID counter-2 inactive | FID counter DR inactive
CCOC(=O)N1CCC(N(CCN(C)C)C(=S)Nc2cccc(SC)c2)CC1	none
CCOC(=O)c1c(NC(=O)C2C3C=CC(C3)C2C(=O)O)sc2c1CCC(CC)C2 (stereo unspecified)	HCV NS3 hel inh 39 | NS3 helicase cf 84 | DNA FID counter-2 inactive
Cc1ccc(-c2csc(/C(C#N)=C(\O)CN3CCN(C(=O)c4ccco4)CC3)n2)cc1	HCV NS3 hel inh 36.8 | NS3 helicase cf 41.7 | DNA FID counter-2 inactive
N#CC1=C(S)N(c2ccccc2)C(c2ccc(-c3cccc(Cl)c3)o2)NC1=O (stereo unspecified)	HCV NS3 hel inh 36 | NS3 helicase cf 60 | DNA FID counter-2 inactive
Cc1cccc(OCC(O)Cn2c(=N)n(Cc3ccccc3)c3ccccc32)c1 (stereo unspecified)	none
CCOC(=O)c1ccc(N(C(=O)CNC(=O)c2ccco2)C(C(=O)NCC2CCCO2)c2ccc(OC)c(OC)c2)cc1 (stereo unspecified)	HCV NS3 hel inh 50.9 | NS3 helicase cf inactive | DNA FID counter-2 inactive
O=C1NC(=Nc2ccccc2)S/C1=C\C=C\c1ccco1	HCV NS3 hel inh 43.8 | NS3 helicase cf inactive | DNA FID counter-2 inactive
O=C(O)CCN1C(=O)/C(=C\c2ccncc2)SC1=S	none
Cc1ccccc1CNC1CCCCC1	none
O=c1cc(-c2ccc([N+](=O)[O-])cc2)nc2cc(-c3ccc(Cl)cc3)[nH]n12	HCV NS3 hel inh 48 (no result: MLLE-PAM2 inh) | NS3 helicase cf inactive | DNA FID counter-2 inactive
CCCOc1ccc(C2C(C(=O)c3ccc(C)o3)=C(O)C(=O)N2Cc2ccco2)cc1OCC (stereo unspecified)	HCV NS3 hel inh 36.8 | NS3 helicase cf 54.8 | DNA FID counter-2 inactive | FID counter DR inactive
Cc1ccc(-n2nc(-c3ccco3)cc2C(=O)O)c(C)c1	HCV NS3 hel inh 46.9 (no result: core dimer inh) | NS3 helicase cf inactive | DNA FID counter-2 inactive
C[C@H](NC(=O)c1nc[nH]c1C(=O)N(C)CCO)c1ccccc1	none (no result: DNA FID counter-1, core dimer inh, PABP polyA inh, eIF4H FP inh, HCV NS3 hel inh)
Cc1ccc([C@H]2C[C@H](n3cc(C4CC4)nn3)[C@@H](O)CN2Cc2cccs2)cc1	none (no result: DNA FID counter-1, core dimer inh, PABP polyA inh, eIF4H FP inh, HCV NS3 hel inh)
Cc1cc(/C=C2\Cc3ccccc3C2=O)c(C)n1-c1ccccc1	HCV NS3 hel inh 39 | NS3 helicase cf inactive | DNA FID counter-2 inactive
CCc1nc2ccc(C(=O)N3CCN(C)CC3)cn2c1N(C)CCC(C)C	none (no result: DNA FID counter-1, core dimer inh, PABP polyA inh, eIF4H FP inh, HCV NS3 hel inh)
COc1cc([N+](=O)[O-])ccc1NC(=O)N1CCCCCC1	none
Oc1ccc(/C=N/N(Cc2ccccc2)c2ccccc2)c(O)c1O	HCV NS3 hel inh 71.3 (no result: core dimer inh) | NS3 helicase cf inactive | DNA FID counter-2 inactive
Cc1cccc(/N=C/c2sc3ccccc3c2O)n1	none
Cc1ccc([C@H]2N[C@]3(CCCN(Cc4ccccc4)C3=O)[C@H]3C(=O)N(C)C(=O)[C@@H]23)cc1	none (no result: DNA FID counter-1, core dimer inh, PABP polyA inh, eIF4H FP inh, HCV NS3 hel inh)
COc1cc(/C=N/NC(=O)c2nonc2N)cc(OC)c1OC	HCV NS3 hel inh 39 | NS3 helicase cf inactive | DNA FID counter-2 inactive
CCOc1ccc(S(=O)(=O)N/N=C(\C)C2CCCCC2)cc1	PABP polyA inh active, eIF4H FP inh 71, HCV NS3 hel inh 43 | NS3 helicase cf inactive | DNA FID counter-2 inactive
CC(C)OC(=O)c1cc2c(ccn2C)n1CC(=O)N(Cc1ccccc1)c1ccc(F)cc1	HCV NS3 hel inh 37.8 | NS3 helicase cf inactive | DNA FID counter-2 inactive

From PubChem BioAssay
